Reference: ChEMBL document CHEMBL4706672 (J Med Chem, 2021)
Calls of active or inactive are those of the source. No cut-off for these calls is given here.

Columns and labels:
BXPC-3 [1] = experiment: Antiproliferative activity against human BxPC-3 cells assessed as reduction in cell viability incubated for 3 days by MTT assay; type: functional, cell-based; details: BXPC-3, 72 h
[2] = target: Protein cereblon/Signal transducer and activator of transcription 3 (Homo sapiens, UniProt P40763+Q96SW2); experiment: Protac activity at CRBN/STAT3 in human BxPC-3 cells assessed as increase in inhibition of STAT3 protein levels at 2 to 3 uM incubated for 16 hrs in presence of protein synthesis inhibitor cycloheximide by western blot analysis; type: cell-based; details: dose 2-3 µM
In short: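 BxPC-3 cells pretreated 1 h with cycloheximide, then test agent for 16 h. Lysates immunoblotted for STAT3 and NQO1 against GAPDH, fluorescent imaging.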

[3] = target: T1, Protein cereblon/E3 ubiquitin-protein ligase ZFP91 (Homo sapiens, UniProt Q96SW2+Q96JP5); experiment: Protac activity at CRBN/ZFP91 in human BxPC-3 cells assessed as induction of ZF91 degradation incubated for 4 hrs by western blot analysis; type: cell-based
In short: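 BxPC-3 cells treated for 4, 16 or 24 h across a concentration series. ZFP91 immunoblotted against GAPDH; bands quantified by densitometry, DC50 calculated from dose-response curves of the densitometry.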

[4] = target: T1, Protein cereblon/E3 ubiquitin-protein ligase ZFP91; experiment: Protac activity at CRBN/ZFP91 in human BxPC-3 cells assessed as degradation of ZFP91 at 0.5 uM incubated for 16 hrs in presence of napabucasin by western blot analysis; type: cell-based
In short: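 Whole-cell lysates immunoblotted for ZFP91, GAPDH reference, densitometric quantification.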

[5] = target: Protein cereblon/Eukaryotic peptide chain release factor GTP-binding subunit ERF3A (Homo sapiens) (UniProt Q96SW2+P15170); experiment: Protac activity at CRBN/GSPT in human BxPC-3 cells assessed as degradation of GSPT at 1 to 3 uM incubated for 16 hrs by western blot analysis; type: cell-based; details: dose 1-3 µM
In short: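 BxPC-3 cells were treated with compound for 16 h, then lysed and immunoblotted for GSPT (1:1000) alongside GAPDH. Detection used fluorescent secondary antibodies on an Odyssey imager, and bands were quantified by densitometry.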

[6] = target: Protein cereblon/E3 ubiquitin-protein ligase DTX3L (Homo sapiens) (UniProt Q96SW2+Q8TDB6); experiment: Protac activity at CRBN/DTX3L in human BxPC-3 cells assessed as DTX3L degradation incubated for 16 hrs by proteomic analysis; type: cell-based
In short: (§1)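 TMT 10plex proteomics. […] Samples (75 μg) were reduced with DTT, alkylated with 2-chloroacetamide, acetone-precipitated, trypsin-digested overnight at 37 °C and TMT-labeled for LC-MS/MS relative quantitation.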

[7] = target: Protein cereblon/Signal transducer and activator of transcription 2 (Homo sapiens) (UniProt Q96SW2+P52630); experiment: Protac activity at CRBN/STAT2 in human BxPC-3 cells assessed as STAT2 degradation incubated for 16 hrs by proteomic analysis; type: cell-based; in short: as §1
[8] = target: Protein cereblon/SET domain-containing protein 4 (Homo sapiens) (UniProt Q96SW2+Q9NVD3); experiment: Protac activity at CRBN/SETD4 in human BxPC-3 cells assessed as SETD4 degradation incubated for 16 hrs by proteomic analysis; type: cell-based; in short: as §1
[9] = target: Protein cereblon/G2/mitotic-specific cyclin-B1 (Homo sapiens) (UniProt P14635+Q96SW2); experiment: Protac activity at CRBN/CCNB1 in human BxPC-3 cells assessed as CCNB1 degradation incubated for 16 hrs by proteomic analysis; type: cell-based; in short: as §1
[10] = target: Protein cereblon/SOSS complex subunit B1 (Homo sapiens) (UniProt Q96SW2+Q9BQ15); experiment: Protac activity at CRBN/NABP2 in human BxPC-3 cells assessed as NABP2 degradation incubated for 16 hrs by proteomic analysis; type: cell-based; in short: as §1
[11] = target: Protein cereblon/Cold shock domain-containing protein E1 (Homo sapiens) (UniProt Q96SW2+O75534); experiment: Protac activity at CRBN/CSDE1 in human BxPC-3 cells assessed as CSDE1 degradation incubated for 16 hrs by proteomic analysis; type: cell-based; in short: as §1
[12] = target: Protein cereblon/45 kDa calcium-binding protein (Homo sapiens) (UniProt Q96SW2+Q9BRK5); experiment: Protac activity at CRBN/SDF4 in human BxPC-3 cells assessed as SDF4 degradation incubated for 16 hrs by proteomic analysis; type: cell-based; in short: as §1
[13] = target: Protein cereblon/Laminin subunit beta-1 (Homo sapiens) (UniProt P07942+Q96SW2); experiment: Protac activity at CRBN/LAMB1 in human BxPC-3 cells assessed as LAMB1 degradation incubated for 16 hrs by proteomic analysis; type: cell-based; in short: as §1
[14] = target: Protein cereblon/Procollagen-lysine,2-oxoglutarate 5-dioxygenase 2 (Homo sapiens) (UniProt Q96SW2+O00469); experiment: Protac activity at CRBN/PLOD2 in human BxPC-3 cells assessed as PLOD2 degradation incubated for 16 hrs by proteomic analysis; type: cell-based; in short: as §1
[15] = target: Protein cereblon/Small EDRK-rich factor 2 (Homo sapiens) (UniProt Q96SW2+P84101); experiment: Protac activity at CRBN/SERF2 in human BxPC-3 cells assessed as SERF2 degradation incubated for 16 hrs by proteomic analysis; type: cell-based; in short: as §1
[16] = target: Protein cereblon/Cyclin-D1-binding protein 1 (Homo sapiens) (UniProt Q96SW2+O95273); experiment: Protac activity at CRBN/CCNDBP1 in human BxPC-3 cells assessed as CCNDBP1 degradation incubated for 16 hrs by proteomic analysis; type: cell-based; in short: as §1
[17] = Upregulation of DNAJB9 protein levels in human BxPC-3 cells incubated for 16 hrs by proteomic analysis; type: functional
In short: (§2)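 BxPC-3 cells exposed 16 h in triplicate (control, PROTAC) or duplicate (other arms); lysed in RIPA at 4 °C, 75 μg protein per sample. Reduced with DTT (1 h, 55 °C), alkylated with 2-chloroacetamide, acetone-precipitated, trypsin-digested overnight at 37 °C, TMT 10plex labelled, relative quantitation by LC-tandem MS.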

[18] = Upregulation of RND3 protein levels in human BxPC-3 cells incubated for 16 hrs by proteomic analysis; type: functional; in short: as §2
[19] = Upregulation of ZNF430 protein levels human BxPC-3 cells incubated for 16 hrs by proteomic analysis; type: functional
In short: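 BxPC-3 cells exposed to compound (2 μM) or DMSO control for 16 h, then lysed in RIPA buffer at 4 °C. Protein quantified by BCA; 75 μg per sample. TMT 10plex labeling: DTT reduction (1 h, 55 °C), 2-chloroacetamide alkylation (30 min, RT), acetone precipitation, overnight trypsin digestion at 37 °C, then LC-tandem MS relative quantitation. Control and treated samples run in triplicate.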

[20] = Upregulation of AFF1 protein levels in human BxPC-3 cells incubated for 16 hrs by proteomic analysis; type: functional; in short: as §2
[21] = Upregulation of BACH1 protein levels in human BxPC-3 cells incubated for 16 hrs by proteomic analysis; type: functional; in short: as §2
[22] = target: T1, Protein cereblon/E3 ubiquitin-protein ligase ZFP91; experiment: Protac activity at CRBN/ZFP91 in human BxPC-3 cells assessed as alteration of ZF91 protein levels at 0.5 uM incubated for 16 hrs in presence of NQO1 inhibitor dicoumarol; type: cell-based
In short: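 BxPC-3 cells treated 16 h with or without dicoumarol; carfilzomib added 1 h before treatments. ZFP91 immunoblotted against GAPDH.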

BXPC-3 [23] = experiment: Inhibition of colony formation in human BxPC-3 cells assessed as reduction in colony formation at 0.06 to 0.5 uM incubated for 7 to 10 days in presence of NQO1 inhibitor dicoumarol; details: dose 0.06-0.5 µM

T1 sequence (Q96JP5 2-570 partner limits assumed): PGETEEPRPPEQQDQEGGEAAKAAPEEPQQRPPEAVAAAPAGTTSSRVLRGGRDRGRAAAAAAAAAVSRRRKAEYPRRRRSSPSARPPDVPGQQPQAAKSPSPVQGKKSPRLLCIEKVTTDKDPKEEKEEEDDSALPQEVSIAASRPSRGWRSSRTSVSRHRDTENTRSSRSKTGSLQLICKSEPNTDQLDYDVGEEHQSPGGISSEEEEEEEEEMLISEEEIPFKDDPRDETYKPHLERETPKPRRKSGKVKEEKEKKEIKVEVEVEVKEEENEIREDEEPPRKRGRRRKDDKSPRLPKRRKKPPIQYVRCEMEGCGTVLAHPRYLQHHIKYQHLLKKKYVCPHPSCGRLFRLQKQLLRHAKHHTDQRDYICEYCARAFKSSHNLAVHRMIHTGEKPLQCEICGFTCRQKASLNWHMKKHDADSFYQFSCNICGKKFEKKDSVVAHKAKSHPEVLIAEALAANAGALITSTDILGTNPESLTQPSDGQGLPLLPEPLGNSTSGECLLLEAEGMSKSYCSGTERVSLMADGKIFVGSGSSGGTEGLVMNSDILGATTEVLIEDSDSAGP
T1 sequence (Q96SW2 whole entry): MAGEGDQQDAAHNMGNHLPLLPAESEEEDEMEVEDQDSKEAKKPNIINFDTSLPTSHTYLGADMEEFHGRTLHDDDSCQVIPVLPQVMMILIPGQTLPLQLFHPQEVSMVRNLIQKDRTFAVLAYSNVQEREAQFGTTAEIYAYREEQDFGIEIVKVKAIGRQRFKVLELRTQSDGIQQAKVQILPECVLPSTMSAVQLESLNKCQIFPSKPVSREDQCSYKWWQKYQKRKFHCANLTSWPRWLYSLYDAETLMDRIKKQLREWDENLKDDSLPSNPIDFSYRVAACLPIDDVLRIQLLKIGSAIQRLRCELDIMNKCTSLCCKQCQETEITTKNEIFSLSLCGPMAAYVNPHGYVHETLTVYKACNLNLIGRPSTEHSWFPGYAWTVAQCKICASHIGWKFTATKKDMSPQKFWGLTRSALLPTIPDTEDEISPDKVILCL
Chain of Protein cereblon/Laminin subunit beta-1 (Homo sapiens) (P07942 whole entry, looked up): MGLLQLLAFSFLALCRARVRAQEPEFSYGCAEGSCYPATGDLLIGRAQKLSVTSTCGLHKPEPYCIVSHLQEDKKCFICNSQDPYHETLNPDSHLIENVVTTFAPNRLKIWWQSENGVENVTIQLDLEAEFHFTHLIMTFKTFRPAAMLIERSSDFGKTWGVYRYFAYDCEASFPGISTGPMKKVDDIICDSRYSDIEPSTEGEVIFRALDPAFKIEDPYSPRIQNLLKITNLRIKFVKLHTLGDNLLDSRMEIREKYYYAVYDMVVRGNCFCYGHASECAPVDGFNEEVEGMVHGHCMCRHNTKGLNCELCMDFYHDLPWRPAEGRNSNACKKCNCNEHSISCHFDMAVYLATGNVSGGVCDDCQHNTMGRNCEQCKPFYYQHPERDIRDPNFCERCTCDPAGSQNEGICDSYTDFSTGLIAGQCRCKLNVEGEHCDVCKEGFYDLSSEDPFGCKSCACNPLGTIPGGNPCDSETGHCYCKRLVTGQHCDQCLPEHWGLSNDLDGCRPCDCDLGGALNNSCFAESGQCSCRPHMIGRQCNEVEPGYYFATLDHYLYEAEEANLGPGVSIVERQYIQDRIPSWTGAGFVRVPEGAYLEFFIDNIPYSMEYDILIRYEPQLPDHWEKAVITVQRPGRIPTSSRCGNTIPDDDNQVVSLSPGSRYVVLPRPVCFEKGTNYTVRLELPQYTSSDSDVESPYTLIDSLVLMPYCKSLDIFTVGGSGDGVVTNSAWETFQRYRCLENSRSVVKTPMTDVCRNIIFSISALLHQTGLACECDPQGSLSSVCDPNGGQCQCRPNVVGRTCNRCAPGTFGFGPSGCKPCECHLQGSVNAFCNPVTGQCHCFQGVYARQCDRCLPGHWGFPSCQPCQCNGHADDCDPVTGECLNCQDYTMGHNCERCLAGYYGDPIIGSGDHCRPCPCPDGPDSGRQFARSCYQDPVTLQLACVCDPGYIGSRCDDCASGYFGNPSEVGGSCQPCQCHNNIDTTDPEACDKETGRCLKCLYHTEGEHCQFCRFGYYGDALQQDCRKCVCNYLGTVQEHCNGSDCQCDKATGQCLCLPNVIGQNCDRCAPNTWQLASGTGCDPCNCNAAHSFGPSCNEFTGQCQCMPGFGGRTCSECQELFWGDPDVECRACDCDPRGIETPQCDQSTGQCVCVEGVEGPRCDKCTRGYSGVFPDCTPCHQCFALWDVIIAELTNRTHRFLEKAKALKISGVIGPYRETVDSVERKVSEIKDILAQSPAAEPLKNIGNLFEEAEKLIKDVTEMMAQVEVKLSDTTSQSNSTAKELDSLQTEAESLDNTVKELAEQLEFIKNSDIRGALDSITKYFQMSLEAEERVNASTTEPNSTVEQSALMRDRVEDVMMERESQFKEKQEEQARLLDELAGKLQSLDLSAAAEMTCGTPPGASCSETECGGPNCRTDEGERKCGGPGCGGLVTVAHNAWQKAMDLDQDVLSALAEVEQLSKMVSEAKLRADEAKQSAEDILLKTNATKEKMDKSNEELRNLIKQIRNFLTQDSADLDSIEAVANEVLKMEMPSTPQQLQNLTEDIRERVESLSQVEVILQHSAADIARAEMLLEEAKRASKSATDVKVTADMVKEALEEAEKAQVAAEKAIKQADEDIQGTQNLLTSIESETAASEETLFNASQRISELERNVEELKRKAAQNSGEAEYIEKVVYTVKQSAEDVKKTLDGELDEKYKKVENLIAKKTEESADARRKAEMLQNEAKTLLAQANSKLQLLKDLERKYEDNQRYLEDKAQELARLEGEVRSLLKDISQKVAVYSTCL
Chain of Protein cereblon/Laminin subunit beta-1 (Homo sapiens) (Q96SW2 whole entry, looked up): as the sequence (Q96SW2 whole entry) above
Chain of Protein cereblon/E3 ubiquitin-protein ligase DTX3L (Homo sapiens) (Q96SW2 whole entry, looked up, other chains not shown): as the sequence (Q96SW2 whole entry) above
Chain of Protein cereblon/SET domain-containing protein 4 (Homo sapiens) (Q96SW2 whole entry, looked up, the tested form may be a part): as the sequence (Q96SW2 whole entry) above
Chain of Protein cereblon/SET domain-containing protein 4 (Homo sapiens) (Q9NVD3 whole entry, looked up, the tested form may be a part): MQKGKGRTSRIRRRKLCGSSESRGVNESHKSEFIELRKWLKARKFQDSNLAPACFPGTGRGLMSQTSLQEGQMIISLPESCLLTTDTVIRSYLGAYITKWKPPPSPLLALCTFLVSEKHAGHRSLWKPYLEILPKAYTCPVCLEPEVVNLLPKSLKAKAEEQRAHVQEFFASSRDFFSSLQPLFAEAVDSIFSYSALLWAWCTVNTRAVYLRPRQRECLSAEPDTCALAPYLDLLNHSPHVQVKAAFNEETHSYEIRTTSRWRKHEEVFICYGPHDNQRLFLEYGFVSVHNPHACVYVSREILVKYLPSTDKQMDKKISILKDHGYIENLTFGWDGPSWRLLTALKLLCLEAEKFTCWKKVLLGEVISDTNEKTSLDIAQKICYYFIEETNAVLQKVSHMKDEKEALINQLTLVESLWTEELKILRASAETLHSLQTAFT

IC50 (BXPC-3 [1]): 800 nM | Activity [2]: Active | Activity [3]: inactive | Activity [4]: Active | Activity [5]: inactive | log2FC [6]: -0.96 | log2FC [7]: -0.9 | log2FC [8]: -0.86 | log2FC [9]: -0.84 | log2FC [10]: -0.78 | log2FC [11]: -0.75 | log2FC [12]: -0.67 | log2FC [13]: -0.67 | log2FC [14]: -0.63 | log2FC [15]: -0.61 | log2FC [16]: -0.59 | Activity [22]: inactive
SMILES: O=C1CCC(N2C(=O)c3cccc(NCCCCCC4CCN(CCNC(=O)c5cc6c(o5)C(=O)c5ccccc5C6=O)CC4)c3C2=O)C(=O)N1 (stereo not drawn)
log2FC [17]: 1.35 | log2FC [18]: 0.98 | log2FC [19]: 0.77 | log2FC [20]: 0.67 | log2FC [21]: 0.6 | inhibition (BXPC-3 [23]): Active
